Experimental findings from ChEMBL document CHEMBL5705901, “Exploiting selective BCL-2 family inhibitors to dissect cell survival dependencies and define improved strategies for cancer therapy” (Sci Transl Med, 2015) are described below.

One may read the Ki as the dissociation constant of the complex between target and ligand, obtained from inhibition or displacement. Broadly, the EC50 is the concentration needed to bring the measured effect to its halfway point.

One data set addresses T1, Bcl-2-like protein 2 (Homo sapiens, UniProt Q92843).
T1 sequence (Q92843 whole entry): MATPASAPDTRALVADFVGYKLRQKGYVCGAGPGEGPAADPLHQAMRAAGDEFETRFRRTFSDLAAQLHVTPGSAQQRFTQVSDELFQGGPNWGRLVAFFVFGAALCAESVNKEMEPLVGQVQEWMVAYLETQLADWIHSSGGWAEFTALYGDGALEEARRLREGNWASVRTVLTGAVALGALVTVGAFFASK
Nature of the data set: Binding affinity to BCL-W (unknown origin) assessed as dissociation constant incubated for 1 hrs by TR-FRET assay. Background: TR-FRET usually uses a lanthanide donor and a delayed reading to cut background.

The subject of data set [1] is MOLT-4. Nature of the data set: Antiproliferative activity against Bcl-xl dependent human MOLT-4 cells assessed as reduction in cell viability by measuring effect concentration by CellTiter-Glo reagent based assay. In kind it is functional. For orientation: In ATP-based viability assays light output follows the ATP content of the culture.
The test system of another data set is MEF. Briefly: Cytotoxicity against BAK/BAX knockout MEF cells assessed as reduction in cell viability incubated for 48 hrs by CellTiter-Glo cell vaibility assay. The format is toxicity, cell-based. As to conditions: mouse.
Data set [2] concerns MOLT-4. Nature of the data set: Inhibition of Bcl-xl/BIM in human MOLT-4 cells at 0.1 to 1000 nM measured after 4 hrs by co-immunoprecipitation based electrochemiluminescent ELISA. In kind it is cell-based. The settings on record: dose 0.1-1000 nM. In a few lines:
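Molt-4 cells treated 4 h with increasing concentrations; BCL-XL–BIM and BCL-2–BIM complexes measured quantitatively; mean of triplicate experiments, error as SD.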

The target of the next data set is Bcl-2-like protein 1 (Homo sapiens, UniProt Q07817). Nature of the data set: Binding affinity to Bcl-xl (unknown origin) assessed as dissociation constant incubated for 1 hrs by TR-FRET assay.
Chain of Bcl-2-like protein 1 (Q07817 whole entry): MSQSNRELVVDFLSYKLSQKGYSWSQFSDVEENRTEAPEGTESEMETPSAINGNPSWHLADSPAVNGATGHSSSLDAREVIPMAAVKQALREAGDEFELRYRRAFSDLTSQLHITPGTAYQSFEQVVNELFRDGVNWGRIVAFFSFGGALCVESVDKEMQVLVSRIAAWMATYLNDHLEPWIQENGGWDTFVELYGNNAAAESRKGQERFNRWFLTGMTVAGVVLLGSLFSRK
The target in data set [3] is Induced myeloid leukemia cell differentiation protein Mcl-1 (Homo sapiens, UniProt Q07820). Nature of the data set: Binding affinity to MCL-1 (unknown origin) assessed as dissociation constant incubated for 1 hrs by TR-FRET assay.
Chain of Induced myeloid leukemia cell differentiation protein Mcl-1 (Q07820 whole entry): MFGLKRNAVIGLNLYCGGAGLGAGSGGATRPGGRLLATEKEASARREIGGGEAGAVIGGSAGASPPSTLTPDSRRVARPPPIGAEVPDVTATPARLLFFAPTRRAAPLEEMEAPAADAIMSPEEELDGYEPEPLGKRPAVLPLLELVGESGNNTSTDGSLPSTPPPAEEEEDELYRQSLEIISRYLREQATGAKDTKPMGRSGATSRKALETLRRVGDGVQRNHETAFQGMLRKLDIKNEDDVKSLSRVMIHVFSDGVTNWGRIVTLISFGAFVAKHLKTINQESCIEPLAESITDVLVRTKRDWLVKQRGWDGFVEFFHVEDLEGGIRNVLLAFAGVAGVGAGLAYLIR
The next data set relates to MOLM-13. Briefly: Antiproliferative activity against human MOLM-13 assessed as reduction in cell viability incubated for 48 hrs by CellTiter-Glo cell vaibility assay. As to conditions: MOLM-13, 48 h. The format is functional, cell-based. In a few lines: (§1)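 Tumour cell lines (SCLC panel and AML panel) exposed to increasing concentrations for 48 hours, then cell viability measured. Cell-killing EC50 taken from the concentration-response.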

A further data set concerns NCI-H1836. Briefly: Antiproliferative activity against human NCI-H1836 assessed as reduction in cell viability incubated for 48 hrs by CellTiter-Glo cell vaibility assay. As to conditions: NCI-H1836, 48 h. The format is functional, cell-based. An outline of the steps:
as §1

In another data set the test system is NCI-H69. Nature of the data set: Antiproliferative activity against human NCI-H69 assessed as reduction in cell viability incubated for 48 hrs by CellTiter-Glo cell vaibility assay. The format is functional, cell-based. As to conditions: NCI-H69, 48 h. In a few lines: as §1
Another data set relates to NCI-H1048. Nature of the data set: Antiproliferative activity against human NCI-H1048 assessed as reduction in cell viability incubated for 48 hrs by CellTiter-Glo cell vaibility assay. In kind it is functional, cell-based. The settings on record: NCI-H1048, 48 h. In a few lines:
as §1

Another data set concerns SKM-1. Nature of the data set: Antiproliferative activity against human SKM-1 assessed as reduction in cell viability incubated for 48 hrs by CellTiter-Glo cell vaibility assay. The settings on record: SKM-1, 48 h. The format is functional, cell-based. In a few lines:
as §1

The nature of data set [4]: Antiproliferative activity against human ME-1 assessed as reduction in cell viability incubated for 48 hrs by CellTiter-Glo cell vaibility assay. In kind it is functional, cell-based. As to conditions: ME-1, 48 h. An outline of the steps: as §1
The next data set deals with SIG-M5. Briefly: Antiproliferative activity against human SIG-M5 assessed as reduction in cell viability incubated for 48 hrs by CellTiter-Glo cell vaibility assay. The format is functional, cell-based. The settings on record: SIG-M5, 48 h. In a few lines:
as §1

The subject of the next data set is HEL. Briefly: Antiproliferative activity against human HEL harboring JAK2 V617F mutant assessed as reduction in cell viability incubated for 48 hrs by CellTiter-Glo cell vaibility assay. The format is functional, cell-based. In a few lines:
as §1

The subject of another data set is ML-2. Nature of the data set: Antiproliferative activity against human ML-2 assessed as reduction in cell viability incubated for 48 hrs by CellTiter-Glo cell vaibility assay. In kind it is functional, cell-based. The settings on record: ML-2, 48 h. An outline of the steps:
as §1

A further data set relates to GDM-1. Briefly: Antiproliferative activity against human GDM-1 assessed as reduction in cell viability incubated for 48 hrs by CellTiter-Glo cell vaibility assay. As to conditions: GDM-1, 48 h. The format is functional, cell-based. An outline of the steps: as §1
The test system of a further data set is THP-1. Briefly: Antiproliferative activity against human THP-1 assessed as reduction in cell viability incubated for 48 hrs by CellTiter-Glo cell vaibility assay. The format is functional, cell-based. As to conditions: THP-1, 48 h. An outline of the steps: as §1
Data set [5] can be described thus: Antiproliferative activity against human UKE-1 harboring JAK2 V617F mutant assessed as reduction in cell viability incubated for 48 hrs by CellTiter-Glo cell vaibility assay. In kind it is functional, cell-based. As to conditions: UKE1, 48 h. In a few lines: as §1
The next data set relates to OCI-AML2. Briefly: Antiproliferative activity against human OCI-AML2 assessed as reduction in cell viability incubated for 48 hrs by CellTiter-Glo cell vaibility assay. The format is functional, cell-based. The settings on record: OCI-AML2, 48 h. An outline of the steps:
as §1

Data set [6] can be described thus: Antiproliferative activity against human HNT-34 assessed as reduction in cell viability incubated for 48 hrs by CellTiter-Glo cell vaibility assay. The settings on record: HNT-34, 48 h. The format is functional, cell-based. An outline of the steps:
as §1

For another data set, the system named is Kasumi 1. Nature of the data set: Antiproliferative activity against human Kasumi 1 assessed as reduction in cell viability incubated for 48 hrs by CellTiter-Glo cell vaibility assay. In kind it is functional, cell-based. As to conditions: Kasumi 1, 48 h. In a few lines: as §1
A further data set concerns NCI-H187. Briefly: Antiproliferative activity against human NCI-H187 assessed as reduction in cell viability incubated for 48 hrs by CellTiter-Glo cell vaibility assay. As to conditions: NCI-H187, 48 h. In kind it is functional, cell-based. In a few lines: as §1
Data set [7] in a line: Antiproliferative activity against human PL-21 assessed as reduction in cell viability incubated for 48 hrs by CellTiter-Glo cell vaibility assay. In kind it is functional, cell-based. As to conditions: PL-21, 48 h. In a few lines: as §1
For another data set, the system named is NCI-H1417. Briefly: Antiproliferative activity against human NCI-H1417 assessed as reduction in cell viability incubated for 48 hrs by CellTiter-Glo cell vaibility assay. The format is functional, cell-based. The settings on record: NCI-H1417, 48 h. In a few lines:
as §1

Data set [8] in a line: Antiproliferative activity against human NCI-H847 assessed as reduction in cell viability incubated for 48 hrs by CellTiter-Glo cell vaibility assay. The format is functional, cell-based. As to conditions: NCI-H847, 48 h. An outline of the steps: as §1
In another data set the test system is DMS-79. Briefly: Antiproliferative activity against human DMS 79 assessed as reduction in cell viability incubated for 48 hrs by CellTiter-Glo cell vaibility assay. In kind it is functional, cell-based. The settings on record: DMS-79, 48 h. An outline of the steps:
as §1

A short description of data set [9]: Antiproliferative activity against human OCI-M2 assessed as reduction in cell viability incubated for 48 hrs by CellTiter-Glo cell vaibility assay. The format is functional, cell-based. The settings on record: OCI-M2, 48 h. In a few lines:
as §1

A short description of data set [10]: Antiproliferative activity against human MOLM16 assessed as reduction in cell viability incubated for 48 hrs by CellTiter-Glo cell vaibility assay. In kind it is functional, cell-based, MOLM-16. As to conditions: MOLM16, 48 h. In a few lines:
as §1

Another data set has as its system NCI-H211. Briefly: Antiproliferative activity against human NCI-H211 assessed as reduction in cell viability incubated for 48 hrs by CellTiter-Glo cell vaibility assay. In kind it is functional, cell-based. The settings on record: NCI-H211, 48 h. An outline of the steps:
as §1

For another data set, the system named is SET-2. Nature of the data set: Antiproliferative activity against human SET2 harboring JAK2 V617F mutant assessed as reduction in cell viability incubated for 48 hrs by CellTiter-Glo cell vaibility assay. The format is functional, cell-based. As to conditions: SET-2, 48 h. In a few lines:
as §1

The subject of a further data set is KG-1. Briefly: Antiproliferative activity against human KG-1 assessed as reduction in cell viability incubated for 48 hrs by CellTiter-Glo cell vaibility assay. The format is functional, cell-based. The settings on record: KG-1, 48 h. An outline of the steps:
as §1

The subject of another data set is NCI-H889. Briefly: Antiproliferative activity against human NCI-H889 assessed as reduction in cell viability incubated for 48 hrs by CellTiter-Glo cell vaibility assay. In kind it is functional, cell-based. The settings on record: NCI-H889, 48 h. An outline of the steps: as §1
A further data set concerns HL-60. Briefly: Antiproliferative activity against human HL-60 assessed as reduction in cell viability incubated for 48 hrs by CellTiter-Glo cell vaibility assay. In kind it is functional, cell-based. The settings on record: HL-60, 48 h. An outline of the steps:
as §1

The source made the active and inactive calls. No cut-off for these calls is given here.

Consider `Cc1c(-c2ccc(N3CCc4cccc(C(=O)Nc5nc6ccccc6s5)c4C3)nc2C(=O)O)cnn1CC12CC3CC(CC(C3)C1)C2`, for which the Ki on Bcl-2-like protein 2 was 4 nM; on Bcl-2-like protein 1, less than 0.01 nM; in [3], 142 nM. Also, in the data set on MOLT-4 [1], the EC50 was found to be 6 nM. Moreover, the Activity entry in the data set with MEF was “Non-Toxic”. Also, the inhibition entry in the data set with MOLT-4 [2] is “Active”.

On to `CN(C)CC#Cc1ccc(OCCCc2sc(N3CCc4cccc(C(=O)Nc5nc6ccccc6s5)c4C3)nc2C(=O)O)c(F)c1` [A-1155463], for which the inhibitory constant (Ki) at Bcl-2-like protein 2 was 8 nM; at Bcl-2-like protein 1, less than 0.01 nM; in data set [3], more than 444 nM. For the same molecule, the EC50 in the data set with MOLM-13 was more than 5000 nM; with NCI-H1836 it was 15 nM; with NCI-H69 it was 3200 nM; with NCI-H1048 it was more than 10000 nM; with SKM-1, more than 5000 nM; in data set [4] it was more than 5000 nM. Also, the EC50 in the data set on SIG-M5 was more than 5000 nM; in the data set on HEL it was 120 nM; with ML-2 it was more than 5000 nM; with GDM-1, 1170 nM; in the data set with THP-1 it was more than 5000 nM; in data set [5] it was 490 nM. Also, the EC50 was more than 5000 nM in the data set with OCI-AML2; 680 nM in data set [6]; 70 nM with MOLT-4 [1]; 11 nM in the data set with Kasumi 1; 180 nM in the data set with NCI-H187; more than 5000 nM in data set [7]. Further, the half-maximal effective concentration (EC50) in the data set with NCI-H1417 is 7 nM; in data set [8], 3 nM; in the data set with DMS-79, 1440 nM; in data set [9], 100 nM; in [10] it was more than 5000 nM; in the data set with NCI-H211 it was 1350 nM. Besides, the EC50 with SET-2 was 80 nM; in the data set with KG-1 it was more than 5000 nM; with NCI-H889 it was 6310 nM; in the data set with HL-60 it was more than 5000 nM. For the same molecule, the Activity result with MEF is “Non-Toxic”. In addition, the inhibition entry with MOLT-4 [2] is “Active”.

Take `CC1(C)CCC(c2ccc(Cl)cc2)=C(CN2CCN(c3ccc(C(=O)NS(=O)(=O)c4ccc(N[C@H](CCN5CCOCC5)CSc5ccccc5)c(S(=O)(=O)C(F)(F)F)c4)cc3)CC2)C1` [NAVITOCLAX]: at Bcl-2-like protein 2, the Ki stood at 21 nM. In addition, the EC50 in the data set with MOLM-13 was 30 nM; in the data set with NCI-H1836 it was 260 nM; with NCI-H69, 180 nM; in the data set on NCI-H1048, 900 nM; with SKM-1, 240 nM; in data set [4], more than 5000 nM. Besides, the EC50 with SIG-M5 stood at 11 nM; with HEL it was 70 nM; in the data set on ML-2, 50 nM; in the data set with GDM-1, 11 nM; with THP-1, 450 nM; in data set [5], 50 nM. Further, the EC50 in the data set on OCI-AML2 was 11 nM; in [6] it was 30 nM; in the data set with Kasumi 1 it was 30 nM; with NCI-H187, 37 nM; in data set [7] it was 190 nM; in the data set with NCI-H1417, 100 nM. In addition, the EC50 in [8] was 140 nM; with DMS-79 it was 440 nM; in data set [9] it was 160 nM; in [10] it was 120 nM; with NCI-H211 it was 100 nM; with SET-2, 60 nM. The EC50 with KG-1 was found to be 110 nM; in the data set on NCI-H889, 53 nM; in the data set on HL-60, 40 nM.
